Source: PubChem
UCH37 DUB inh = inhibitors of human UCH37 deubiquitinase, primary screen, biochemical, Ub-AMC cleavage, fluorescence | Ubiquitin carboxyl-terminal hydrolase isozyme L5 (Homo sapiens), Q9Y5K5 | purified proteasome/UCH37 | inhibition, % (concentration not given with the values) | actives 0.33% (n = 330,000);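 active = mean inhibition over replicate wells above about 20%, limit read from the data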
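Reagent: Ub-AMC substrate; assay system: Proteasome-associated human UCH37 deubiquitinase; controls: no-proteasome and no-compound wells; read-out: % inhibition of Ub-AMC cleavage fluorescence; timing: 30 min preincubation with enzyme, 25 min cleavage at room temperature; signal: AMC fluorescence from Ub-AMC cleavage, excitation 355 nm, emission 460 nm; buffer or medium: Tris-HCl pH 7.4 plus ovalbumin, ATP-MgCl2, DTT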
ATG4B inh = ATG4B protease inhibitors, primary screen, biochemical, fluorescence, uHTS; Cysteine protease ATG4B (Homo sapiens), Q9Y4P1; ATG4B cleavage of LC3-PLA2, NBD-HPC fluorescence, 1 h; inhibition, % at 8.33 µM; actives 0.51% (n = 340,000); in the data active = inhibition above about 40%
Target sequence (Q9Y4P1 whole entry, looked up): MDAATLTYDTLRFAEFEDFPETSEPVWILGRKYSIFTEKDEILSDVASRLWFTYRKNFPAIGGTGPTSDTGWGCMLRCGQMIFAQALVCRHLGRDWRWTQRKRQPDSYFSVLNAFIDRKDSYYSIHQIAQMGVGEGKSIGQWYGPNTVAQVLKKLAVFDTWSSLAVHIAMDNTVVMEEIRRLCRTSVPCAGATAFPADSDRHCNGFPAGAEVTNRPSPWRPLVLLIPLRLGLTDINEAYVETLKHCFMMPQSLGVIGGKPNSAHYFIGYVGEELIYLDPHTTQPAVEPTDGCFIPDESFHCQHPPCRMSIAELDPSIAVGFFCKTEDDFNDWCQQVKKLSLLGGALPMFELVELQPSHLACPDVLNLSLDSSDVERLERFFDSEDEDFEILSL
Calb FLC = C. albicans growth inhibition with fluconazole, primary screen, CaCi-2 strain, Alamar Blue fluorescence. C. albicans CaCi-2 + fluconazole, 48 h. growth inhibition, % (no concentration beside the values). actives 0.57% (n = 300,000);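 active = growth inhibition above about 58% in most replicates, limit read from the data, passing the limit was not always enough; inconclusive = exactly half the replicates above a set limit; inactive = most replicates below a set limit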;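 note: all wells also contain fluconazole at 8 µg/ml as a sub-toxic cotreatment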
NALP3 yeast inh = NALP3 inflammasome inhibitors in reconstituted yeast, primary screen, luminescence, uHTS; Yeast reconstituted NLRP3/ASC/caspase-1, beta-gal luminescence, 24 h; actives 0.39% (n = 330,000); inhibition, % at 10 µM;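 active = inhibition of 50% or more; inactive = inhibition below 50%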
NALP1 yeast inh = NALP1 inflammasome inhibitors in reconstituted yeast, colorimetric, S. cerevisiae, triplicate retest. S. cerevisiae NALP1/ASC/caspase-1 growth, X-gal OD620, 72 h. inhibition, % at 10 µM. actives 0.61% (n = 280,000); in the data active = inhibition mostly above about 24%, no sharp cut-off; inactive = mostly below about 32%
ALR inh = inhibitors of human ALR sulfhydryl oxidase, primary screen, biochemical, H2O2 detection, HRP-luminol luminescence, single point | purified ALR, DTT oxidation | actives 3.8% (n = 290,000) | inhibition, % (test concentration not listed);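 active = mean replicate inhibition above about 79%, with every replicate also reaching it, limit read from the data; inconclusive = only one of the two criteria met; inactive = mean below limit and not every replicate reaching it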
Each line names hits and unclear results; the compound was inactive in the other large screens. An excerpt weighted towards active compounds, which were near 4.8% of everything screened.

CCN(CC)CCN1c2ccccc2Sc2ccccc21	ALR inh 100
CCN(CC)S(=O)(=O)c1cccc(C(=O)NN=Cc2ccc(OC)c(O)c2)c1	none (no result: ATG4B inh, Calb FLC, NALP3 yeast inh, NALP1 yeast inh, ALR inh)
O=C(O)c1ccccc1-c1ccc(C=c2sc3nc4cc(Br)cnc4n3c2=O)o1	UCH37 DUB inh 43 (no result: ATG4B inh, Calb FLC, NALP3 yeast inh, NALP1 yeast inh, ALR inh)
CCn1c(SCC(=O)c2ccccc2)nc2c(c1=O)SC(C)C2 (centres undefined)	ALR inh 99.0
S=c1[nH]ncn1/N=C/c1ccccc1	ALR inh 97.9 (no result: UCH37 DUB inh)
COc1cc(OC)c2cc(C(=O)NN=Cc3ccccc3O)[nH]c2c1	none (no result: ATG4B inh, Calb FLC, NALP3 yeast inh, NALP1 yeast inh, ALR inh)
C/C(=N\NC(=O)CSCc1ccccc1Cl)c1cc(O)ccc1O	Calb FLC 95.0, ALR inh 98.3 (no result: UCH37 DUB inh)
COC(=O)N=C(Cc1ccc(OC)cc1)c1ccc(OC)cc1	none (no result: ATG4B inh, Calb FLC, NALP3 yeast inh, NALP1 yeast inh, ALR inh)
CCOC(=O)C(=NCCCN(C)C)NNc1cc(C(F)(F)F)ccc1Cl	none
Cc1nc2c(C)cccc2cc1C(=O)N/N=C/c1cccc([N+](=O)[O-])c1	ALR inh 98 (no result: UCH37 DUB inh)
COc1ccc(C=NNC(=O)c2ccncc2)c(C(=O)O)c1OC	none (no result: ATG4B inh, Calb FLC, NALP3 yeast inh, NALP1 yeast inh, ALR inh)
Cn1cc2c(=O)n(N=Cc3ccccc3)cnc2n1	none (no result: ATG4B inh, Calb FLC, NALP3 yeast inh, NALP1 yeast inh, ALR inh)
C/C(=N/Nc1ccccc1C(=O)O)c1cccs1	ALR inh 94.5 (no result: UCH37 DUB inh)
O=C(c1ccccc1Br)N1CCc2c([nH]c3ccccc23)C1	ALR inh 83.3
Cc1nn(C)c(Sc2ccccc2N)c1[N+](=O)[O-]	ALR inh 97.8
CCOc1ccccc1Nc1nc2ccccc2[nH]1	ALR inh 96.4
CSc1nnc(NC(=O)c2nc(S(=O)(=O)Cc3ccccc3)ncc2Cl)s1	ALR inh 97.4 (no result: UCH37 DUB inh)
CC(CC(=O)NCCCN1CCOCC1)=NNC(=O)COc1ccc(Cl)cc1	none (no result: ATG4B inh, Calb FLC, NALP3 yeast inh, NALP1 yeast inh, ALR inh)
COc1cc(C=NN2C(C)CCCC2C)cc(Br)c1O (centres undefined)	none (no result: ATG4B inh, Calb FLC, NALP3 yeast inh, NALP1 yeast inh, ALR inh)
Cn1nnc2c[n+](CC(=O)c3ccc(Cl)cc3)cc(Br)c21	ALR inh 91
O=C(NN=Cc1cccnc1)c1ccccc1OCc1ccc(Br)cc1	none (no result: ATG4B inh, Calb FLC, NALP3 yeast inh, NALP1 yeast inh, ALR inh)
COc1ccccc1NS(=O)(=O)c1cccc(C(=O)NN=Cc2ccc(NC(C)=O)cc2)c1	none (no result: ATG4B inh, Calb FLC, NALP3 yeast inh, NALP1 yeast inh, ALR inh)
COc1cccc(C(=O)O/N=C(\N)c2ccc(C)cc2)c1	none
COc1c(O)ccc(/C=C(\C#N)c2nc3ccccc3[nH]2)c1[N+](=O)[O-]	ALR inh 87
Cc1ccnc(NS(=O)(=O)c2ccc(NS(=O)(=O)c3cc(Cl)ccc3Cl)cc2)n1	NALP1 yeast inh 40
CC12CN3CC(C)(CN(C1)C3c1cc(Br)ccc1O)C2=O (centres undefined)	none
CCOC(=O)/C(=N/Nc1ccc(Br)cc1)N1CC(C)OC(C)C1 (centres undefined)	none (no result: Calb FLC, NALP3 yeast inh, NALP1 yeast inh, ALR inh)
Cc1ccc(NC(=S)NNC(=O)Cn2nc([N+](=O)[O-])cc2C)cc1	ALR inh 84.7
O=C(NNC(=O)c1ccc2ccccc2c1O)c1ccccc1Cl	Calb FLC 85.7 (no result: NALP1 yeast inh)
CCn1c(CN2c3ccccc3Sc3ccccc32)n[nH]c1=S	ALR inh 97.7
O=C(Cc1ccccc1)NN1C(=O)/C(=C/c2ccc(C(=O)O)cc2)SC1=S	none (no result: NALP1 yeast inh, ALR inh)
Cc1cc(C=NNC(=O)C(O)(c2ccccc2)c2ccccc2)c(C)n1-c1ccccc1	none (no result: ATG4B inh, Calb FLC, NALP3 yeast inh, NALP1 yeast inh, ALR inh)
CC(=NNC(=O)CCC(=O)NCc1ccccc1)c1ccco1	none (no result: ATG4B inh, Calb FLC, NALP3 yeast inh, NALP1 yeast inh, ALR inh)
CCN1/C(=C/c2ccc3ccccc3[n+]2CCCS(=O)(=O)[O-])C=Cc2cc(C)ccc21	none (no result: NALP3 yeast inh)
COc1ccc(C(C)=NNC(=O)OC(C)(C)C)cc1[N+](=O)[O-]	none (no result: ATG4B inh, Calb FLC, NALP3 yeast inh, NALP1 yeast inh, ALR inh)
CCOC(=O)c1c(CSc2ccsc2)n(C)c2cc(Br)c(O)c(CN(C)C)c12	ALR inh 97
O=C(CNCc1ccco1)Nc1ccc(N2CCCCCC2)cc1	ALR inh 99
O=C(Nc1ccc(N2CCOCC2)cc1N1CCOCC1)c1ccccc1	none (no result: Calb FLC, NALP1 yeast inh)
COc1ccc(CCNC(=O)CSc2nc(O)c(CC(C)C)c(=O)[nH]2)cc1OC	ALR inh 97.8
